# Compound activity (PubChem)
# An excerpt weighted towards active compounds, which were near 3.8% of everything screened.
# KCNK9 inh = blocks the human KCNK9 two-pore domain potassium channel; Q9NPC2; HEK293 KCNK9, FluxOR thallium flux fluorescence; stronger effect = lower value; B-score at 10 µM; 310,000 tested, 1.2% active;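 active = ratio B-score over 3 SD below the library mean, with starting fluorescence within 5 SD of its mean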;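 note: negative B-score means less thallium flux so channel inhibition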
# Target sequence (Q9NPC2 whole entry, looked up, the tested form may be a part): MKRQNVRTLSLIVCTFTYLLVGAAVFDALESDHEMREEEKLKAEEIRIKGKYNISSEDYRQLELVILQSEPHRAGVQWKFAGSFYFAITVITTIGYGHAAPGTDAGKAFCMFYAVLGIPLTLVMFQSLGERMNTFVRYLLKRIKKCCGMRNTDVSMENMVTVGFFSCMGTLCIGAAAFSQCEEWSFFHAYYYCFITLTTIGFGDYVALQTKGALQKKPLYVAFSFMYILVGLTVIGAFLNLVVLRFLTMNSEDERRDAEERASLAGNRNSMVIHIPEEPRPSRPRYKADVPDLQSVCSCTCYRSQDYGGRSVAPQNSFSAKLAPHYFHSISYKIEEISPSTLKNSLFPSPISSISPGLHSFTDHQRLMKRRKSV
# hERG rescue = shields human hERG channel from block by proarrhythmic agents; Q12809; CHO-hERG, FluxOR thallium flux, dofetilide IC70 present; activation (rescue from dofetilide block), less the hit threshold, % at 10 µM; 310,000 tested, 0.51% active; AID 1511;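 active = activation above the mean of controls blocked by dofetilide plus 5 SD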;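 note: thallium influx through hERG after potassium depolarization seen as dye fluorescence rise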
# KCNQ1 act = human KCNQ1 channel potentiation or activation; B-score at 10 µM; CHO-K1 KCNQ1, thallium flux FluxOR fluorescence; stronger effect = higher value; P51787; AID 2648; 310,000 tested, 0.35% active;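 active = fluorescence ratio B-score, a plate-corrected score, at least three library SD, with initial intensity B-score within 5 SD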
#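 System: CHO-K1 cells stably expressing KCNQ1 / Medium: assay buffer for compound exposure, DMSO matched across wells / Reagent: thallium- and potassium-containing depolarizing buffer / Compound: one concentration, matched DMSO / Incubation: 20 min compound pretreatment at room temperature / Measured by: kinetic FluxOR fluorescence, 10 s baseline plus 110 s post-stimulus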
# KCNQ1 inh = human KCNQ1 channel inhibition. CHO-K1 KCNQ1, FluxOR thallium flux fluorescence; stronger effect = higher value. B-score at 10 µM. 310,000 tested, 1.3% active. AID 2642;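 active = compounds whose thallium flux B-score, printed positive for inhibition, exceeds three library SD while starting fluorescence stays within three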;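 note: channel opened by potassium depolarization with thallium stimulus after 20 min compound exposure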
# KCNK3 block = human KCNK3 channel inhibition, primary screen | O14649 | CHO-KCNK3 thallium flux, FluxOR fluorescence; stronger effect = lower value | B-score at 10 µM | 340,000 tested, 0.84% active | AID 602410;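 active = B-score under library mean minus 4 SD, starting fluorescence ratio at most library mean plus 5 SD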;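 note: more negative B-score means stronger inhibition of thallium flux through KCNK3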
# Kir21 inh = blocks the mouse Kir2.1 inward-rectifier potassium channel; HEK293-Kir2.1, FluxOR thallium flux fluorescence; stronger effect = lower value; B-score at 10 µM; 310,000 tested, 0.85% active;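 active = fluorescence ratio B-score at or below minus 3 SD of library scores, with starting-brightness B-score within 2 SD, cut at about -4.2 in these data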;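 note: channel flux triggered by added potassium and thallium sulfate stimulus; B-score of peak minus minimum fluorescence over baseline after thallium stimulus; more negative B-score means stronger Kir2.1 block with less thallium influx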
# KCNK9 inh conf = human KCNK9 inhibitor confirmation; shares compounds with KCNK9 inh; HEK293 KCNK9 cells, FluxOR thallium flux fluorescence; inhibition, % at 10 µM; 4,900 tested, 43% active; AID 492992;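 active = thallium signal inhibited by more than 5 SD of the compound-free buffer control wells, on both duplicate plates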
# Kir2-1 spec = tests whether KCNK9 modulators also affect mouse Kir2.1 | shares compounds with KCNK9 inh | Kir2.1 cells, FluxOR thallium flux fluorescence | inhibition, % at 10 µM | 4,900 tested, 4% active | AID 492993;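 active = thallium signal drop more than 5 SD beyond the mean of the no-compound control wells, seen in both duplicate plates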;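 note: signal is fluorescence rise after thallium addition divided by baseline fluorescence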
# HEK293 Tl ctr = non-induced cell nonspecific activity of KCNK9 modulators | shares compounds with KCNK9 inh | non-induced KCNK9-HEK293, FluxOR thallium flux | inhibition, % at 10 µM | 4,900 tested, 40% active | AID 492997;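 active = thallium signal drop beyond 5 SD of the untreated control mean, on both duplicate plates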
# KCNK3 confirm = confirmation of human KCNK3 two-pore domain potassium channel inhibitors. shares compounds with KCNK3 block. CHO-KCNK3 thallium flux, FluxOR fluorescence; 0% buffer, 100% carvedilol maximal block. ratio percent of control, % at 10 µM. 2,400 tested, 99% active. AID 651638;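 active = ratio percent of control, averaged over triplicates, above buffer control mean plus 5 SD, cut at about 64% in these data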;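 note: ratio is the fluorescence rise from min to max over baseline after thallium stimulus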
# KCNK3 uninduced = activity in cells without induced KCNK3 expression. shares compounds with KCNK3 block. non-induced KCNK3 parental cells, FluxOR thallium flux; stronger effect = lower value. thallium flux ratio (lower = more inhibition) at 10 µM. 2,400 tested, 40% active. AID 651747;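 active = thallium flux ratio, averaged over three wells, more than 5 SD below the buffer control mean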;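 note: host cells are CHO cells without KCNK3 induction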
# Hits are given with their value; . = inactive; / = no result shown.
SMILES,KCNK9 inh,hERG rescue,KCNQ1 act,KCNQ1 inh,KCNK3 block,Kir21 inh,KCNK9 inh conf,Kir2-1 spec,HEK293 Tl ctr,KCNK3 confirm,KCNK3 uninduced
O=C(COC(=O)c1c2c(nc3ccccc13)CCCC2)c1cccs1,-10,.,.,.,-12,.,54%,.,.,138,0.12
C=CC(=O)NCCCc1cc(C(C)(C)C)c(O)c(C(C)(C)C)c1,.,.,.,.,.,.,.,.,.,/,/
COc1ccc(NC(=S)N2CCc3ccccc32)cc1OC,.,.,.,.,.,.,/,/,/,/,/
COc1ccc(C2Nc3ccccc3C(=O)N2Cc2ccco2)cc1CN1C(=O)c2ccccc2C1=O (stereo not drawn),.,.,.,.,.,.,/,/,/,/,/
Cc1cc2cccc(C)c2nc1SCC(=O)NC1CCCCC1,-12,.,.,.,-9.5,.,.,.,.,92,.
Cc1ccc(NC(=O)Cn2c(=O)n(Cc3ccco3)c(=O)c3ccccc32)c(C)c1,.,.,.,.,.,.,/,/,/,/,/
CC1CCCCN1S(=O)(=O)c1ccc(NC(=O)c2cccs2)cc1 (stereo not drawn),-8.68,.,.,.,.,.,41.0%,.,.,88.3,.
CCN(CC)c1nc(C)nc2c1cnn2CCc1ccccc1,.,.,.,.,.,.,.,.,.,/,/
CCCCCCCCCCOC(=O)Cn1c(COc2cccc(C)c2)[n+](C)c2ccccc21,-14,.,.,.,-10,-13,64%,64%,.,100,.
CCN(CC)C(=O)COc1ccc(-c2ccccc2)cc1,-9.8,.,.,.,-10,.,41%,.,.,84,.
O=c1[nH]cnc2scc(-c3ccc(Br)cc3)c12,.,.,.,.,.,.,/,/,/,/,/
Cc1nc2c(-c3ccc(F)cc3)c(C)nn2c(C)c1CCC(=O)N1CCC(Cc2ccccc2)CC1,-9.8,.,.,.,-10,.,.,.,42%,115,.
O=C(Nc1ccc(O)c(-c2nc3ccccc3o2)c1)C1(c2ccccc2)CCCC1,-12,.,.,.,-9.6,.,40%,.,.,100,.
CC(C)=CCc1cc([C@@H]2CC(=O)c3ccc(O)c(CC=C(C)C)c3O2)ccc1O,-11,.,.,.,-16,.,61%,.,30%,141,0.12
CC(C)(C)Nc1nc(Nc2ccc([N+](=O)[O-])cc2)nc(NC(C)(C)C)n1,-13,.,.,8,-11,.,46%,.,34%,128,0.13
CCC(OC(=O)c1cc2sccc2n1C)C(=O)NCc1ccco1 (stereo not drawn),.,.,.,.,.,.,/,/,/,/,/
Cc1cccc(OCCCn2c(=O)sc3ccccc32)c1,.,.,.,.,.,.,/,/,/,/,/
CCOC(=O)c1ccc(N2C(=O)c3n[nH]c(-c4ccco4)c3C2c2ccc([N+](=O)[O-])cc2)cc1 (stereo not drawn),-8.33,.,.,.,-9.77,.,55.5%,.,42.0%,138.3,0.106
Cc1cccc(-c2ocnc2C(=O)Nc2ccccc2NC(=O)c2ccccn2)c1,-11,.,.,.,-9.71,.,36.0%,.,29.0%,109.3,0.156
O=C(CN1CCN(CN2C(=O)NC3(CCCCCC3)C2=O)CC1)Nc1ccc(F)cc1,/,/,/,/,.,/,/,/,/,/,/
O=C(Nc1nc(-c2ccccc2)cs1)c1cccc(S(=O)(=O)N2CCN(Cc3ccccc3)CC2)c1,.,.,.,.,.,.,.,.,.,/,/
Cc1ccc2c(CN(C)Cc3ccc(Cl)cc3)cc(=O)oc2c1,-11.5,.,.,.,-15.9,.,37.5%,.,43.5%,94.3,.
Cc1occc1-c1nnc(SCC(=O)N2CCCC(C)C2)o1 (stereo not drawn),/,/,/,/,.,/,/,/,/,/,/
Cc1cc([N+](=O)[O-])ccc1NC(=O)C(C)NC1CCCCC1 (stereo not drawn),.,.,.,.,.,.,/,/,/,/,/
Cc1nn(-c2ccc(F)cc2)c(-n2cccc2)c1C(=O)N1CCN(C(=O)c2ccco2)CC1,.,.,.,.,.,.,/,/,/,/,/
SMILES,KCNK9 inh,hERG rescue,KCNQ1 act,KCNQ1 inh,KCNK3 block,Kir21 inh,KCNK9 inh conf,Kir2-1 spec,HEK293 Tl ctr,KCNK3 confirm,KCNK3 uninduced
COC(=O)C1CN(C(=O)COc2cc(C)c(Cl)c(C)c2)c2ccccc2O1 (stereo not drawn),-9.9,.,.,.,.,.,.,.,34%,/,/
CCOc1ccccc1C=NNC(=O)C1CC1,/,/,/,/,.,/,/,/,/,/,/
CCOC(=O)c1cc(-c2ccc(Cl)cc2)nc2c1c(C)nn2CCC#N,-13,.,.,.,-9.3,.,52%,.,32%,125,0.13
CN1\C(=C/C=C/C=C/C=[N+](C)C)C(C)(C)c2ccccc21,-8.3,.,.,16,-13,-13,58%,76%,58%,155,0.085
CN(CC(=O)Nc1ccc([N+](=O)[O-])cc1Br)Cc1c(F)cccc1Cl,-14.8,.,.,.,-10.1,.,.,.,43.0%,94.7,0.156
CCOC(=O)c1c(NC(=O)CSc2nnc3ccccn23)sc2c1CCC2,.,.,.,.,.,.,/,/,/,/,/
O=C(NCCn1cc(SCc2ccccc2)c2ccccc21)c1c(F)cccc1F,.,.,.,.,.,.,/,/,/,/,/
O=C(COC(=O)CNC(=O)C1CCCCC1)Nc1cc(C(F)(F)F)ccc1Cl,/,/,/,/,.,/,/,/,/,/,/
CC(C)(C)NC(=O)NC(=O)CN1CCN(S(=O)(=O)c2ccc3c(c2)OCCO3)CC1,.,.,.,.,.,.,/,/,/,/,/
Cc1cccc(NC(=O)CCSc2nnc(Cc3ccccc3)o2)c1,.,.,.,.,.,.,.,.,.,/,/
COc1ccccc1NC(=S)NC(=O)CCCOc1ccc(Cl)cc1Cl,-23,.,.,.,-10,.,58%,.,30%,117,.
CC1(C)Oc2ccc3ccc(=O)oc3c2/C(=C/Nc2ccccc2)C1=O,-12,.,.,.,-11,.,56%,.,.,110,.
COCCN1C(=O)Cc2c1nc(N)c1c(N)nc(N3CCN(c4ccc(F)cc4)CC3)c(C#N)c21,.,.,.,.,.,.,/,/,/,/,/
N#Cc1c(-c2ccccc2)c(-c2ccccc2)n(Cc2ccco2)c1NC(=O)c1cccs1,-13,.,.,6,-13,.,58%,.,42%,112,.
